Assay results as given in ChEMBL document CHEMBL3102708, “Chartarlactams A-P, phenylspirodrimanes from the sponge-associated fungus Stachybotrys chartarum with antihyperlipidemic activities” (J Nat Prod, 2014).
Calls of active or inactive are those of the source. The rule behind the calls is not given here.

Tests used:
HepG2 [1] = test: Antihyperlipidemic activity in human HepG2 cells assessed as reduction of oleic acid-induced intracellular total cholesterol accumulation at 10 uM […] measured after 6 hrs; format: functional, cell-based
Outline: (§1)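 HepG2 cells were kept in DMEM with 10% FBS and penicillin/streptomycin (100 μg/mL). At 70–80% confluence they were loaded with 100 μM oleic acid in DMEM for 12 h, then exposed to 10 μM compound in DMEM/100 μM oleic acid for a further 6 h. Lovastatin was the positive control and DMEM/oleic acid the blank. Intracellular TC and TG were measured with kits, n = 3, repeated in triplicate, mean ± SEM.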

HepG2 [2] = test: Antihyperlipidemic activity in human HepG2 cells assessed as reduction of oleic acid-induced lipid accumulation at 10 uM […] measured after 6 hrs by Oil Red O staining; format: functional, cell-based
Outline: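 HepG2 cells were grown in DMEM with 10% FBS and penicillin/streptomycin (100 μg/mL). At 70–80% confluence they received 100 μM oleic acid for 12 h, then 10 μM compound in DMEM/100 μM oleic acid for 6 h more. Lovastatin was the positive control and DMEM/oleic acid the blank. Neutral lipid was stained with Oil Red O and read at 358 nm, n = 8, repeated in triplicate, mean ± SEM.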

HepG2 [3] = test: Cytotoxicity against human HepG2 cells up to 100 uM; format: cell-based
HepG2 [4] = test: Antihyperlipidemic activity in human HepG2 cells assessed as reduction of oleic acid-induced intracellular triglyceride accumulation at 10 uM […] measured after 6 hrs; format: functional, cell-based; outline: as §1

SMILES | Activity (HepG2 [1]) | Activity (HepG2 [2]) | Activity (HepG2 [3]) | Activity (HepG2 [4])
C[C@@H]1CC[C@H]2C(C)(C)[C@H](O)CC[C@]2(C)[C@@]12Cc1c(O)cc3c(c1O2)/C(=C1\NC(=O)c2cc(O)c4c(c21)O[C@@]1(C4)[C@@H](C)CC[C@@H]2C(C)(C)[C@@H](O)CC[C@]21C)NC3=O | Active | Active | Non-toxic | 
C[C@H]1CC[C@H]2C(C)(C)[C@H](O)CC[C@]2(C)[C@@]12Cc1c(O)cc3c(c1O2)CNC3=O |  |  | Non-toxic | 
C[C@H]1CC[C@H]2C(C)(C)[C@H](O)[C@H](O)C[C@]2(C)[C@@]12Cc1c(O)cc3c(c1O2)CNC3=O |  |  | Non-toxic | 
CC(=O)O[C@@H]1[C@H](OC(C)=O)C[C@@]2(C)[C@@H](CC[C@@H](C)[C@]23Cc2c(O)cc4c(c2O3)CNC4=O)C1(C)C |  |  | Non-toxic | 
C[C@@H]1CC[C@H]2C(C)(C)[C@H](O)[C@@H](O)C[C@]2(C)[C@@]12Cc1c(O)cc3c(c1O2)CNC3=O |  |  | Non-toxic | 
C[C@@H]1CC[C@H]2C(C)(C)[C@H](O)CC[C@]2(C)[C@@]12Cc1c(O)cc3c(c1O2)C(=O)NC3 | Active | Active | Non-toxic | Active
C[C@@H]1CC[C@H]2C(C)(C)[C@H](O)CC[C@]2(C)[C@@]12Cc1c(O)cc3c(c1O2)C(=O)N(CCO)C3 |  |  | Non-toxic | 
C[C@H]1CC[C@H]2C(C)(C)[C@H](O)[C@H](O)C[C@]2(C)[C@@]12Cc1c(O)cc3c(c1O2)C(=O)NC3 |  |  | Non-toxic | 
C[C@@H]1CC[C@H]2[C@](C)(CO)[C@H](O)CC[C@]2(C)[C@@]12Cc1c(O)cc3c(c1O2)CNC3=O |  |  | Non-toxic | 
C[C@@H]1CC[C@H]2C(C)(C)[C@H](O)CC[C@]2(C)[C@@]12Cc1c(O)cc3c(c1O2)CN(CCO)C3=O |  |  | Non-toxic | 
C[C@@H]1CC[C@H]2C(C)(C)C(=O)CC[C@]2(C)[C@@]12Cc1c(O)cc3c(c1O2)CNC3=O | Active | Active | Non-toxic | Active
C[C@H]1CC[C@H]2C(C)(C)[C@H](O)CC[C@]2(C)[C@@]12Cc1c(O)cc3c(c1O2)CN(CCO)C3=O | Active | Active | Non-toxic | 
CC(=O)O[C@@H]1[C@H](O)C[C@@]2(C)[C@@H](CC[C@@H](C)[C@]23Cc2c(O)cc4c(c2O3)CNC4=O)C1(C)C |  | Active | Non-toxic | Active
CC(=O)O[C@@H]1CC[C@@]2(C)[C@@H](CC[C@@H](C)[C@]23Cc2c(O)cc4c(c2O3)CNC4=O)C1(C)C |  |  | Non-toxic | 
C[C@@H]1CC[C@H]2C(C)(C)[C@H](O)CC[C@]2(C)[C@@]12Cc1c(O[C@H]3O[C@H](CO)[C@@H](O)[C@H](O)[C@H]3O)cc3c(c1O2)CNC3=O | Active | Active | Non-toxic | 
C[C@@H]1CC[C@H]2C(C)(C)[C@H](O)CC[C@]2(C)[C@@]12Cc1c(O)cc3c(c1O2)C(=O)NC3=O |  |  | Non-toxic | 
C[C@@H]1CC[C@H]2C(C)(C)[C@H](O)CC[C@]2(C)[C@@]12Cc1c(O)cc3c(c1O2)CNC3=O |  |  | Non-toxic | 
C[C@@H]1CC[C@H]2C(C)(C)[C@@H](O)[C@H](O)C[C@]2(C)[C@@]12Cc1c(O)cc3c(c1O2)CNC3=O |  |  | Non-toxic | 
C[C@@H]1CC[C@H]2C(C)(C)[C@H](O)CC[C@]2(C)[C@@]12Cc1c(O)cc3c(c1O2)CN(C(Cc1ccccc1)C(=O)O)C3=O (some centres not stated) | Active | Active | Non-toxic | Active
C[C@@H]1CC[C@H]2C(C)(C)[C@H](O)[C@H](O)C[C@]2(C)[C@@]12Cc1c(O)cc3c(c1O2)CNC3=O |  |  | Non-toxic | 
C[C@H]1CC[C@H]2C(C)(C)[C@H](O)CC[C@]2(C)[C@@]12Cc1c(O)cc3c(c1O2)C(=O)NC3 |  | Active | Non-toxic | Active
C[C@@H]1CC[C@H]2C(C)(C)[C@H](O)[C@H](O)C[C@]2(C)[C@@]12Cc1c(O)cc3c(c1O2)CN(CCO)C3=O |  |  | Non-toxic | 
C[C@@H]1CC[C@H]2C(C)(C)[C@H](O)CC[C@]2(C)[C@@]12Cc1c(O)cc3c(c1O2)CN(CCCCC(=O)O)C3=O |  |  | Non-toxic | 
